Calls of active or inactive are those of the source. The calls are words filed in the database; no cut-off is given here.
Key:
[1] = test system: Human immunodeficiency virus 1; test: Antiviral activity against AZT-resistant Human immunodeficiency virus 1 expressing D67N/K70R/T215F/K219Q reverse transcriptase mutation; type: functional, organism-based
[2] = test system: Human immunodeficiency virus 1; test: Antiviral activity against wild type Human immunodeficiency virus 1 expressing p24 infected in human HeLa P4/R5 cells preincubated for 16 hrs prior to virus infection measured after 48 hrs by beta-galactosidase-based single replication cycle assay; type: functional, organism-based; conditions: for EC50: Human immunodeficiency virus 1, P4/R5
Method in brief: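 P4R5 indicator cells express CD4, CXCR4, CCR5 and an HIV LTR-driven β-galactosidase reporter, and were kept in DMEM/10% FBS with puromycin. Cells were seeded at 5×10^3 per well and exposed to varying drug concentrations for 16 h. They were then inoculated with 25 ng HIV-1 p24 per well. Infection was quantified 48 h post-infection by fluorescence-based β-galactosidase detection.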

[3] = target: Human immunodeficiency virus type 1 reverse transcriptase (Human immunodeficiency virus 1) (UniProt Q72547); test: Induction of AZT-resistant HIV1 reverse transcriptase assessed as rate of ATP-mediated excision of chain-terminating nucleotides by phosphorimaging analysis
Method in brief: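 5'-32P-labelled DNA primer annealed 1:1.5 to 40-nt RNA template, then chain-terminated with AZT-TP or the triphosphate analogue. AZT-resistant RT and terminated template/primer (2:1) in 50 mM Tris-HCl pH 8.0, 50 mM KCl. Started with 6 mM MgCl2 and 3 mM pyrophosphatase-pretreated ATP, 37°C. Stopped at timed points with formamide/EDTA dye and resolved by denaturing gel.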

[4] = target: Human immunodeficiency virus type 1 reverse transcriptase (Human immunodeficiency virus 1) (UniProt Q72547); test: Binding affinity to HIV1 reverse transcriptase assessed as compound-terminated template/primer translocation from N-site to P-site of enzyme preincubated for 20 mins prior to TTP addition measured after 10 mins by gel electrophoretic analysis
Method in brief: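 50 nM 32P-labelled primer/RNA template with 300 nM RT in 120 mM Na cacodylate pH 7.0, 20 mM NaCl, 6 mM MgCl2 and 100 μM AZT-TP or triphosphate analogue, 20 min at 37°C, for chain-terminator incorporation. Varying TTP then added for 10 min, followed by 500 μM Fe(NH4)2SO4 cleavage. Products resolved by denaturing gel electrophoresis.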

[5] = test system: Human immunodeficiency virus 1; test: Antiviral activity against Human immunodeficiency virus 1 3B infected in human CEM-SS cells assessed as inhibition of virus-induced cytopathic effect after 6 days by MTS assay; type: functional, organism-based; conditions: 144 h
[6] = (§1) Cytotoxicity against human CEM-SS cells assessed as cell viability after 6 days by MTS assay; type: cell-based; conditions: CEM-SS cells
[7] = test system: Human immunodeficiency virus 1; test: Antiviral activity against NNRTI-resistant Human immunodeficiency virus 1; type: functional, organism-based
[8] = target: Human immunodeficiency virus type 1 reverse transcriptase (Human immunodeficiency virus 1, UniProt Q72547); test: Inhibition of HIV1 reverse transcriptase-mediated [H3]TTP incorporation into poly(rA)-oligo(dT)16 DNA preincubated for 5 mins prior to primer/template and substrate addition by liquid scintillation spectrometric analysis
Method in brief: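 10 nM wt HIV-1 RT preincubated 5 min with inhibitor in DMSO (1% final), then 40 nM poly(rA)-oligo(dT)16 and 10 μM [3H]TTP added. Buffer 50 mM Tris-HCl pH 8.0, 60 mM KCl, 10 mM MgCl2; 20 min at 37°C. Quenched with cold 10% TCA/20 mM pyrophosphate, glass-fibre filtered, washed with TCA and ethanol, incorporation counted by liquid scintillation.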

[9] = test system: Human immunodeficiency virus 1; test: Antiviral activity against Human immunodeficiency virus 1 3B infected in human CEM-SS cells assessed as inhibition of virus-induced cytopathic effect at 10 uM after 6 days by MTS assay relative to control; type: functional; conditions: 144 h
[10] = test system: Human immunodeficiency virus 1; test: Ratio of EC50 for AZT-resistant Human immunodeficiency virus 1 to EC50 for wild type Human immunodeficiency virus 1 expressing p24; type: functional
[11] = Therapeutic index, ratio of CC50 for human CEM-SS cells to EC50 for Human immunodeficiency virus 1 3B; type: cell-based; conditions: read-out: Ratio CC50/EC50
CEM-SS [12] = test: as §1; type: cell-based; conditions: cem-ss, 144 h
CEM-SS [13] = test: Cytotoxicity against human CEM-SS cells assessed as cell viability at 10 uM after 6 days by MTS assay relative to control; type: cell-based; conditions: 144 h
[14] = test system: Human immunodeficiency virus 1; test: Ratio of EC50 for NNRTI-resistant Human immunodeficiency virus 1 to EC50 for wild type Human immunodeficiency virus 1 expressing p24; type: functional

Structure (SMILES) | EC50 [1] [µM] | EC50 [2] [µM] | Activity [3] [min⁻¹] | Activity [4] | EC50 [5] [µM] | CC50 at 144 h [6] [µM] | EC50 [7] [µM] | IC50 [8] [µM] | inhibition at 10 µM [9] [%] | Ratio EC50 [10] | selectivity ratio [11] | Activity [2] | CC50 (CEM-SS [12]) [µM] | Activity (CEM-SS [13]) [%] | Ratio EC50 [14]
Cc1cn([C@H]2C[C@H](N=[N+]=[N-])[C@@H](CO)O2)c(=O)[nH]c1=O [ZIDOVUDINE] | 7.9 | 0.14 | 0.024 | Active | 0.0053 | > 1 | 0.12 |  |  |  |  |  |  |  | 
Cc1cn([C@H]2C[C@H](n3nncc3-c3cccc4ccccc34)[C@@H](COP(=O)(O)OP(=O)(O)OP(=O)(O)O)O2)c(=O)[nH]c1=O |  |  | 0.0126 | Active |  |  |  | 3.7 |  |  |  |  |  |  | 
Cc1cn([C@H]2C[C@H](n3nncc3-c3cccc4ccccc34)[C@@H](CO)O2)c(=O)[nH]c1=O | 9.1 | 1 |  |  | 0.067 |  | 0.6 |  | 83 | 9 | 910 | Dose-dependent effect | 61 | 100 | 0.6
